Assay results taken from paper PMC8276234 (Journal of medicinal chemistry, 2019).
Entries after “also recorded” stand apart in the source; their conditions may differ. One block for each compound: values may come before it.

Tests used:
b’ domain of PDI = b’ domain of PDI (Homo sapiens, UniProt P07237); assay: ANS spectral scan; assay type: binding; conditions: 5 μM PDI, 100 μM compound
Summary of the method: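 Human PDI was preincubated with 100 μM compound or matching DMSO in TBS at 37 °C for 1 h. ANS was then added, followed by 20 min in the dark at 25 °C. Fluorescence spectrum: Ex 370 nm, Em 400–700 nm.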

PDI [1] = target: T1, PDI (Homo sapiens, UniProt P07237); assay: PDI reductase assay; assay type: biochemical; conditions: for fold reduction of potency: replacing the nitrile in BAP2 (6) and 32 with a trifluoromethyl group; for PDI inhibitory activity (in words): PDI reductase assay
Summary of the method: (§1)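 N-terminal His-tagged human PDI was expressed in E. coli BL21(DE3) pLysS with 1 mM IPTG for 4 h at 37 °C. It was purified on Ni-NTA and dialyzed into 100 mM sodium phosphate, 2 mM EDTA, pH 7.0. PDI (0.4 μM) was preincubated 1 h with compound in phosphate/EDTA buffer with 8 μM DTT. DTT (500 μM) and bovine insulin (130 μM) were then added at room temperature. Aggregation was read at 620 nm. Percent activity came from the 0–80 min change, corrected for DTT alone.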

GBM cell = assay: Combination with As2O3, GBM cell proliferation; assay type: cell-based
wild-type PDI = wild-type PDI (Homo sapiens, UniProt P07237); assay: Thermal shift assay, wild-type PDI; assay type: binding; conditions: for stabilization of PDI to thermal denaturation: 100 μM; for increase of melting temperature: recombinant PDI, dose-dependent, up to 100 μM
Summary of the method: (§2)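 Purified PDI (wild-type, C53S/C397S or H256A; 0.5 mg/mL in 50 mM Tris, pH 7.0) was mixed with compound in DMSO and ROX dye. Samples were heated from 25 to 99 °C at 1 °C/min. Boltzmann melting temperature was compared with the 5% DMSO control.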

A172 cells = assay: Transwell migration assay; assay type: cell-based, human; conditions: 4 hours
Summary of the method: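 Treated A172 cells (1 x 10^5) were seeded into inserts with 8.0 µm PET membranes in serum-free medium. The lower well held DMEM with 10% FBS, and FBS-free wells served as control. After 4 h, cells were Giemsa-stained and 5 fields per well were imaged at 10X.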

MMP9 = assay: Western blot of cell lysates, MMP9; assay type: cell-based, human; conditions: U87MG cells, 10 μM (PACMA31 0.25 μM), 48 hours
Summary of the method: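 Treated U87MG cells were lysed by sonication in Tris/NaCl/Triton X-100/SDS buffer (pH 7.4) and spun at 13,500×g, 4 °C, 10 min. Protein was quantified by BCA. 30 μg per lane ran on 10% gels and transferred to PVDF. Primary antibodies were applied overnight at 4 °C. Fluorescent secondaries were imaged.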

U87MG cells = assay: Bromouridine RNA sequencing; assay type: cell-based, human; conditions: 10 μM compound 18, U87MG cells, 4 hours
Summary of the method: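 U87MG cells exposed to test compound or DMSO for 4 h, with 2 mM bromouridine added for the last 30 min. Total RNA was TRIzol-extracted, and Bru-labelled RNA was captured on anti-BrdU antibody magnetic beads, then sequenced. Reads were mapped to hg19. Genes were filtered to size >300 bp and mean RPKM >0.5, and ranked by transcription fold change versus control for pre-ranked GSEA.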

PDI [2] = target: T1, PDI; assay: PDI reductase assay after competition with N-acetyl cysteine; assay type: biochemical; conditions: compound 40 μM; 0, 1, 2 or 5 mM NAC
Summary of the method: as §1

H256A PDI [3] = target: T2, H256A PDI (Homo sapiens, UniProt P07237, H256A); assay: PDI reductase assay, H256A mutant PDI; assay type: biochemical; conditions: 10 μM
Summary of the method: as §1

H256A PDI [4] = target: T2, H256A PDI; assay: Thermal shift assay, H256A PDI; assay type: binding; conditions: 100 μM
Summary of the method: as §2

C53S/C397S PDI = C53S/C397S PDI (Homo sapiens, UniProt P07237, C397S/C53S); assay: Thermal shift assay, C53S/C397S PDI; assay type: binding; conditions: 100 μM
Summary of the method: as §2

[5] = tested on: HFF-1 normal human fibroblast cells; assay: MTT assay in normal fibroblasts; assay type: cell-based; conditions: potency in NU04 versus HFF-1 cells
D54 cells = assay: Clonogenic survival assay with ionizing radiation; assay type: cell-based; conditions: 1 μM, 0-6 Gy
Summary of the method: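 D54 monolayer cells (37 °C, 5% CO2, mycoplasma-tested, STR-authenticated) were irradiated at 0, 1, 2, 4 or 6 Gy and plated immediately at 200, 200, 400, 600 and 1000 cells/well. Test compounds (1 μM), reference inhibitor (0.05 μM) or DMSO were added. After 10–12 days, colonies were stained with 0.1% crystal violet.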

MMP2 = assay: Gelatin zymography and Western blot of conditioned media; assay type: cell-based, human; conditions: U87MG cells, 10 μM (PACMA31 0.25 μM), 48 hours
Summary of the method: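 U87MG cells (0.5 x 10^6/well) attached overnight and were serum-starved 12 h before treatment. Cleared conditioned media (5 µg protein) ran on 10% SDS-PAGE with 0.1% gelatin. Gels were washed in 2.5% Triton X-100 Tris/CaCl2/ZnCl2 buffer, incubated overnight at 37 °C, then Coomassie R-250 stained and destained. Cleaved MMP2 in media was also assessed by Western blot.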

T2 sequence (P07237 18-508 H256A): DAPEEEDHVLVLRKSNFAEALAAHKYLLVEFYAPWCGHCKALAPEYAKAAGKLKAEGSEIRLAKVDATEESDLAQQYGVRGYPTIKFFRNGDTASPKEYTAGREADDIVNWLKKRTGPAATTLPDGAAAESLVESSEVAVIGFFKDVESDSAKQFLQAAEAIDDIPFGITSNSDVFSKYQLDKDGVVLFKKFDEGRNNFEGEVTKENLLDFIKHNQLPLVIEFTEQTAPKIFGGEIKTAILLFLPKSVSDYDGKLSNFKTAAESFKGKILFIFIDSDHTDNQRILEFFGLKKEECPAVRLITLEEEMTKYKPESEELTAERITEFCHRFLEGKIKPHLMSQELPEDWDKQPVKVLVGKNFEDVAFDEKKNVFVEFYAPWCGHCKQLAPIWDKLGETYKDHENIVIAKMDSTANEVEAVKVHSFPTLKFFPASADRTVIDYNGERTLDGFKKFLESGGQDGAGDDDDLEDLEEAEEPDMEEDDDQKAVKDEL
Chain of C53S/C397S PDI (P07237 18-508 C53S/C397S): as the sequence (P07237 18-508 H256A) above, with C36S, A239H, C380S counted along it
Chain of wild-type PDI (P07237 18-508): as the sequence (P07237 18-508 H256A) above, with A239H counted along it
T1 sequence (P07237 18-508): as the sequence (P07237 18-508 H256A) above, with A239H counted along it
Chain of b’ domain of PDI (P07237 18-508): as the sequence (P07237 18-508 H256A) above, with A239H counted along it

SMILES: COc1ccc(C(=O)/C=C/c2cccc(C#N)c2)cc1 [Compound 8, (E)-3-(3-(4-Methoxyphenyl)-3-oxoprop-1-en-1-yl)benzonitrile]
effect on ANS fluorescence (b’ domain of PDI): did not hinder dye fluorescence

SMILES: N#Cc1cccc(/C=C/C(=O)c2ccc(S(N)(=O)=O)cc2)c1 [Compound 13, (E)-4-(3-(3-Cyanophenyl)acryloyl)benzenesulfonamide]
inhibition of GBM cell proliferation in combination with As2O3 (GBM cell): synergistically

SMILES: CN(C)S(=O)(=O)c1ccc(C(=O)/C=C/c2cccc(C#N)c2)cc1 [Compound 14, (E)-4-(3-(3-Cyanophenyl)acryloyl)-N,N-dimethylbenzenesulfonamide]
inhibition of GBM cell proliferation in combination with As2O3 (GBM cell): synergistically

SMILES: CCN(CC)S(=O)(=O)c1ccc(C(=O)/C=C/c2cccc(C#N)c2)cc1 [Compound 15, (E)-4-(3-(3-Cyanophenyl)acryloyl)-N,N-diethylbenzenesulfonamide]
inhibition of GBM cell proliferation in combination with As2O3 (GBM cell): synergistically

SMILES: CCCCCN(CCCCC)S(=O)(=O)c1ccc(C(=O)/C=C/c2cccc(C#N)c2)cc1 [Compound 18, (E)-4-(3-(3-Cyanophenyl)acryloyl)-N,N-dipentylbenzenesulfonamide]
stabilization of PDI to thermal denaturation (wild-type PDI): did not stabilize PDI
transwell migration (A172 cells; 10 μM): inhibited migration
transwell migration (A172 cells; 30 μM): inhibited migration
MMP9 expression (MMP9): decreased
Fold Change in transcription, AKAP5 (U87MG cells): −3.4
Fold Change in transcription, ANKRD36B (U87MG cells): −2.8
Fold Change in transcription, BARD1 (U87MG cells): −2.3
Fold Change in transcription, BBS10 (U87MG cells): −2.3
Fold Change in transcription, CCNA2 (U87MG cells): −2.3
Fold Change in transcription, CHSY3 (U87MG cells): −2.6
Fold Change in transcription, DUT (U87MG cells): −2.3
Fold Change in transcription, FBXO43 (U87MG cells): −2.7
Fold Change in transcription, FPGT (U87MG cells): −2.3
Fold Change in transcription, HIST1H2BC (U87MG cells): −2.3
Fold Change in transcription, KCTD4 (U87MG cells): −2.8
Fold Change in transcription, LYPD6 (U87MG cells): −3.1
Fold Change in transcription, MYBL1 (U87MG cells): −2.6
Fold Change in transcription, SLITRK5 (U87MG cells): −3.6
Fold Change in transcription, ST8SIA4 (U87MG cells): −3.1
Fold Change in transcription, ZNF404 (U87MG cells): −2.7

SMILES: N#Cc1cccc(/C=C/C(=O)c2cnccn2)c1 [Compound 29, (E)-3-(3-Oxo-3-(pyrazin-2-yl)prop-1-en-1-yl)benzonitrile]
effect on ANS fluorescence (b’ domain of PDI): did not hinder dye fluorescence

SMILES: CCCCCN(CCCCC)S(=O)(=O)c1ccc(C(=O)/C=C/c2cccc(O)c2)cc1 [Compound 59, (E)-4-(3-(3-Hydroxyphenyl)acryloyl)-N,N-dipentylbenzenesulfonamide]
activity after competition with N-acetyl cysteine (NAC) (PDI [2]): abolished by 5 mM NAC, but not by lower concentrations
increase of melting temperature (wild-type PDI): more than 1 °C
transwell migration (A172 cells; 30 μM): inhibited migration
effect on ANS fluorescence (b’ domain of PDI): competes with ANS
activity against H256A mutant PDI (H256A PDI [3]): active against the H256A mutant; also recorded: not His256-dependent
Fold Difference [5]: 3.8
MMP9 expression (MMP9): decreased
stabilization (thermal shift) in the H256A mutant (H256A PDI [4]): not abolished
stabilization (thermal shift) in the C53S/C397S mutant (C53S/C397S PDI): not abolished

SMILES: O=C(/C=C/c1ccccc1O)c1ccccc1O [NC588]
PDI inhibitory activity (in words) (PDI [1]): inactive

SMILES: C[C@]12CC[C@@H]3c4ccc(O)cc4CC[C@H]3[C@@H]1CC[C@@H]2O [estradiol, reference compound]
stabilization of PDI to thermal denaturation (wild-type PDI): stabilizes PDI to thermal denaturation
increase of melting temperature (wild-type PDI): more than 1 °C
stabilization (thermal shift) in the H256A mutant (H256A PDI [4]): abolished
stabilization (thermal shift) in the C53S/C397S mutant (C53S/C397S PDI): but not the C53S/C397S mutant

More lines, main results first:

fold decrease in the inhibition of PDI activity (PDI [1]; replacement of the hydroxyl group (6) with bromine): 2 fold
SMILES: N#Cc1cccc(/C=C/C(=O)c2ccc(Br)cc2)c1 [Compound 10, (E)-3-(3-(4-Bromophenyl)-3-oxoprop-1-en-1-yl)benzonitrile]

increase of melting temperature (wild-type PDI): more than 1 °C
activity against H256A mutant PDI (H256A PDI [3]): abolished upon mutation
stabilization (thermal shift) in the H256A mutant (H256A PDI [4]): not abolished
stabilization (thermal shift) in the C53S/C397S mutant (C53S/C397S PDI): not abolished
SMILES: COC(=O)c1cccc(/C=C/C(=O)c2cccc(O)c2)c1 [Compound 46, Methyl-(E)-3-(3-(3-hydroxyphenyl)-3-oxoprop-1-en-1-yl)benzoate]
activity after competition with N-acetyl cysteine (NAC) (PDI [2]): abolished by 5 mM NAC, but not by lower concentrations

fold reduction of potency (PDI [1]): 2 to 4 fold
SMILES: O=C(/C=C/c1cccc(C(F)(F)F)c1)c1ccc(O)cc1 [Compound 55, (E)-1-(4-Hydroxyphenyl)-3-(3-(trifluoromethyl)phenyl)prop-2-en-1-one]

fold reduction of potency (PDI [1]): 2 to 4 fold
SMILES: O=C(/C=C/c1ccc(C(F)(F)F)cc1)c1ccc(O)cc1 [Compound 57, (E)-1-(4-Hydroxyphenyl)-3-(4-(trifluoromethyl)phenyl)prop-2-en-1-one]

activity after competition with N-acetyl cysteine (NAC) (PDI [2]): unaffected by up to 5 mM NAC
increase of melting temperature (wild-type PDI): more than 1 °C
activity against H256A mutant PDI (H256A PDI [3]): abolished upon mutation
stabilization (thermal shift) in the H256A mutant (H256A PDI [4]): not abolished
stabilization (thermal shift) in the C53S/C397S mutant (C53S/C397S PDI): not abolished
SMILES: O=C(/C=C/c1ccc(-c2cccnc2)cc1)c1cccc(O)c1 [Compound 68, (E)-1-(3-Hydroxyphenyl)-3-(4-(pyridin-3-yl)phenyl)prop-2-en-1-one]
synergy with ionizing radiation (IR) (D54 cells): synergized with IR
MMP9 expression (MMP9): decreased
MMP2 activity and secretion (MMP2): inhibit MMP2 activity and secretion

stabilization of PDI to thermal denaturation (wild-type PDI): did not stabilize PDI
SMILES: O=C(/C=C/c1ccc(-c2ccncc2)cc1)c1cccc(O)c1 [Compound 69, (E)-1-(3-Hydroxyphenyl)-3-(4-(pyridin-4-yl)phenyl)prop-2-en-1-one]

PDI inhibitory activity (in words) (PDI [1]): inactive
SMILES: O=C(/C=C/c1ccc(O)cc1)c1ccccc1O [NC587]

PDI inhibitory activity (in words) (PDI [1]): inactive
SMILES: O=C(/C=C/c1cccc(O)c1)c1ccccc1O [NC589]
